Compound activity: PubChem BioAssay, several laboratories
ATG4B inh: blocks human ATG4B protease cleavage of LC3 substrate | Q9Y4P1 | ATG4B cleavage of LC3-PLA2, NBD-HPC fluorescence, 1 h | inhibition, % at 8.33 µM | 340,000 tested, 0.51% active | AID 504462; in the data active = inhibition above about 40%
MEKK3 PB1 HTS: modulators (inhibitors or enhancers) of MEK5 binding to human MEKK3 PB1 domain; Q99759; bead-based flow cytometry, Alexa488-MEK5 binding to MEKK3; actives lie on both sides; 0 = blocked by unlabeled MEK5, 100 = vehicle; binding response (% of control), % at 10 µM; 290,000 tested, 1.4% active; AID 1529;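 active = binding response more than 3 SD above or below the average of its plate-row segment, actives on both sides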;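 also: Alexa488 bead fluorescence after subtracting the streptavidin-only scavenger bead signal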
Target sequence (Q99759 whole entry, looked up, the tested form may be a part): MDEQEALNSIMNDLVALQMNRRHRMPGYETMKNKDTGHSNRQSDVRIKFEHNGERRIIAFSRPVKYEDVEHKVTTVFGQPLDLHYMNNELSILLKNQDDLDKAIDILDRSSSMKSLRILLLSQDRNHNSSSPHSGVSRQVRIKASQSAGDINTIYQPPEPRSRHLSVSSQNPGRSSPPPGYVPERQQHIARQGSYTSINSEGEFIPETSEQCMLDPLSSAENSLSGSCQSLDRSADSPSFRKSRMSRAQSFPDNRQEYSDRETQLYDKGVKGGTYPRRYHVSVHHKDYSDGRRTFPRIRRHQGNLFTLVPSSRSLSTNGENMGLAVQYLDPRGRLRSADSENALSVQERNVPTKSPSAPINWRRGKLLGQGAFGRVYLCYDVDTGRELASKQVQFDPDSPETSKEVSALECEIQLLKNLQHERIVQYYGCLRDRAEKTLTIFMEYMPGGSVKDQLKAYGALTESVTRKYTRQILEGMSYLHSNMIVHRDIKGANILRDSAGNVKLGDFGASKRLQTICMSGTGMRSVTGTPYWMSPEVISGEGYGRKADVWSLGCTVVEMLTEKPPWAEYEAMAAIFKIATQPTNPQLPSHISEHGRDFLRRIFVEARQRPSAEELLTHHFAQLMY
Dynein cargo inh: dynein cargo transport inhibition | 3617.4 mouse cells, GR-EGFP nuclear translocation imaging; test concentration mostly 20 µM; stimulated with dexamethasone, 1 µM; hits give low values | z-score, hits read low | 220,000 tested, 0.47% active | AID 1381;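 active = plate z-score of nuclear minus cytoplasmic receptor signal below a set negative limit, without overly bright fluorescence or cell loss, cut at about -3.5 in these data, passing the limit was not always enough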;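 also: z-score of nuclear minus cytoplasmic ring GR-EGFP intensity difference per well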
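Medium: Induction medium lacking tetracycline, stripped serum | Probe or stimulus: 1.0 µM final dexamethasone stimulus | Schedule: 48 h induction, then 1 h compound, then 30 min agonist, 37 °C | Signal: Automated 10x imaging of fixed Hoechst-stained cells | Evaluation: Per-cell GR-EGFP intensity, nucleus versus surrounding cytoplasmic ring, well-averaged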
MEKK2 WT-MEK5: raises or lowers MEK5 binding to wildtype human MEKK2 PB1 domain. AID 1531. binding response (% of control), % at 10 µM. 290,000 tested, 1.1% active. bead flow cytometry, Alexa488-MEK5 binding to MEKK2 WT; actives lie on both sides. Q9Y2U5; in the data active = binding response below about 67% or above about 130%
B2AR ag: agonists of human beta-2 adrenergic receptor inducing internalization | 340,000 tested, 0.43% active | response, % (no concentration beside the values) | AID 504454 | Am2.2-beta2AR cells, FAP receptor internalization, flow cytometry;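 active = response above a set limit, near 3 SD of response in nonfluorescent compounds, cut at about 42% in these data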
MEKK2 mut-MEK5: signal of MEK5 binding to mutant human MEKK2 PB1 domain. 290,000 tested, 0.35% active. percent response, % at 10 µM. bead flow cytometry, Alexa488-MEK5 binding to MEKK2 mutant; in the data active = percent response above about 24%, passing the limit was not always enough
MEKK2wt confirm: raises or lowers MEK5 binding to wildtype human MEKK2, retest. bead flow cytometry, Alexa488-MEK5 binding to MEKK2 WT; actives lie on both sides. binding response (% of control), % at 10 µM. AID 1892. shares compounds with MEKK3 PB1 HTS. 5,900 tested, 2.4% active; in the data active = binding response below about 16% or above about 210%; inactive = in between
MEKK2mut confirm: signal of MEK5 binding to mutant human MEKK2, retest. bead flow cytometry, Alexa488-MEK5 binding to MEKK2 mutant. AID 1893. shares compounds with MEKK3 PB1 HTS. percent response, % at 10 µM. 5,900 tested, 2% active; in the data active = percent response mostly above about 71%, no sharp cut-off; inactive = mostly below about 38%;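 also: higher means compound restores mutant binding toward wildtype level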
MEKK3 confirm: confirmation of inhibitors of MEK5 binding to human MEKK3. shares compounds with MEKK3 PB1 HTS. bead flow cytometry, Alexa488-MEK5 binding to MEKK3; hits give low values. binding response (% of control), % at 10 µM. 5,900 tested, 1.8% active;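 active = binding response below 72% of control, or above a set upper limit, though filed actives all read lower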;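 also: 100% = DMSO only wells and 0% = binding blocked by excess unlabeled MEK5; lower values mean stronger disruption of MEK5 binding to MEKK3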
* = called active by the depositor; i = inactive; x = not tested or not shown; [ ] = remark or other dose. A selection: hits, their analogues and other compounds. The true share with any hit is near 2.9%.

SMILES	ATG4B inh	MEKK3 PB1 HTS	Dynein cargo inh	MEKK2 WT-MEK5	B2AR ag	MEKK2 mut-MEK5	MEKK2wt confirm	MEKK2mut confirm	MEKK3 confirm
CCN1C[C@@H]2[C@@H]3C(=O)N(Cc4ccccc4)C(=O)[C@@H]3[C@](CC)(C1=O)N2C(=O)c1ccccc1	-13	x	x	x	-2	x	x	x	x
CCCc1c(C)nc2ccccc2c1SCCC#N	-3	60*[inhibitor]	0.24	93	4	0	95	0	98
CCN1CCN(c2ccc(NC(=O)c3cccc(OCc4ccccc4)c3)cc2)CC1	2	100	-0.36	171*	-7	34	147	27	106
CCCCc1nnc(NC(=O)CCN2C(=O)C3CC=CCC3C2=O)s1 (stereo unspecified)	6	x	x	x	6	x	x	x	x
CN(C(=O)c1ccc(NC(=O)Cc2ccc(NC(=O)C3CCCN(C(=O)C4CC4)C3)cc2)cc1)C1CCCC1 (stereo unspecified)	-12	x	x	x	-23	x	x	x	x
CN(C)n1cccc1/C=C(\C#N)S(=O)(=O)c1ccc(Cl)cc1	-9	139*	-0.16	120	-8	33	101	-6	104
O=C1c2ccccc2C(=O)N1CN(C(=O)COc1ccc(Cl)cc1Cl)c1cccc(F)c1	-7	139*	-0.26	105	-18	1	99	-1	100
Cc1c(N2C(=O)C(=O)/C(=C(/O)c3ccc(Cl)cc3)C2c2ccccc2)c(=O)n(-c2ccccc2)n1C (stereo unspecified)	-12	135*	-0.62	105	0	0	97	-5	96
CCC(C)(C)n1nnnc1C(c1ccccc1OC)N1CCN(C(=O)c2ccco2)CC1 (stereo unspecified)	4	98	x	97	-6	2	x	x	x
Cc1ccc2nc(-c3ccccn3)cc(C(=O)NCCc3ccc(F)cc3)c2c1	6	100	x	102	9	4	x	x	x
O=C(C[n+]1cc(-c2ccccc2)n2c1CCC2)Nc1nc(-c2ccccc2)cs1	-18	102	-0.58	166*	-16	28	128	16	101
CC(=O)Nc1ccc(S(=O)(=O)N(C)c2ccc(OCC(=O)Nc3ccccc3C(C)=O)cc2)cc1	-18	x	x	x	26	x	x	x	x
O=C(NNS(=O)(=O)c1ccc2ccccc2c1)c1cccs1	6	144*	0.34	103	-1	0	99	-1	101
Cc1cc(C)nc(NC(=O)c2ccc([N+](=O)[O-])o2)n1	-2	128*	-0.76	104	6	2	97	-10	99
COc1ccc(OC)c(-c2csc(NC(=O)Cc3ccc(F)cc3)n2)c1	-4	101	x	105	3	3	x	x	x
O=C(COc1ccc(F)cc1Cl)Nc1cccc(S(=O)(=O)N2CCCCCC2)c1	13	x	x	x	-6	x	x	x	x
CC12CCC(=O)C=C1CCC1C2CCC2(C)C(c3csc(N)n3)CCC12 (stereo unspecified)	-6	x	x	x	17	x	x	x	x
OCCCCNCc1ccc(OCc2ccc(Cl)cc2)cc1	0	108	-0.25	181*	19	37*	107	3	101
Cc1cc(NC(=O)c2ccccc2Cl)no1	7	35*[inhibitor]	0.15	59	-5	-30	106	-1	99
C#CCOCCOCCOCCNc1nc(N2CCN(C(=O)[C@H](CCCCN)n3cc([C@@H](N)CO)nn3)CC2)nc(N2CCN(C(=O)[C@H](Cc3cc4ccccc4[nH]3)n3cc([C@@H](N)Cc4ccc(O)cc4)nn3)CC2)n1	x	108	-0.53	190*	x	56*	183	50	115
O=C(CCN1CCCCC1)c1ccccc1	-5	100	-0.29	100	33	4	x	x	x
CN1C(C(=O)NCc2cccc(C(F)(F)F)c2)CC2Cn3c(nc4ccccc43)C21 (stereo unspecified)	1	51*[inhibitor]	-0.76	96	-2	-5	100	-4	98
CCCCNC(=S)NC(=O)c1ccccc1Br	8	154*	-0.28	111	-1	1	98	-1	102
Cc1nc(N2CCNCC2)c2c3c(sc2n1)CCCC3	1	105	x	115	18	16	x	x	x
N#C/C(=C\c1ccc(Sc2nc3ccccc3[nH]2)o1)c1ccccc1	2	107	-0.36	101	1	7	x	x	x
SMILES	ATG4B inh	MEKK3 PB1 HTS	Dynein cargo inh	MEKK2 WT-MEK5	B2AR ag	MEKK2 mut-MEK5	MEKK2wt confirm	MEKK2mut confirm	MEKK3 confirm
CC(=O)CCc1oc2ccc([N+](=O)[O-])cc2c1-c1ccc(C)o1	-2	105	-0.42	96	7	-1	x	x	x
C=C(C)CNC(=O)CCc1nnc(Cc2cccc(C(F)(F)F)c2)o1	-6	100	1.1	91	-2	-11	x	x	x
CC1CCCN(C(=O)C2CCN(CC(C)c3ccccc3)CC2)C1 (stereo unspecified)	5	107	-0.15	101	1	2	x	x	x
O=C(Cc1csc(Nc2nc(=S)[nH]c3ccccc23)n1)NCCCN1CCN(c2ccccc2F)CC1	4	110	0.47	147*	6	-2	153	31	102
Clc1ccccc1CNCC1CCCO1 (stereo unspecified)	2	108	x	110	2	27*	104	5	104
Cn1c(=O)cc(OCC(=O)NCc2cccnc2)c2ccccc21	6	97	-0.52	93	-2	-1	x	x	x
Cn1c(=O)c(=O)n(C)c2cc(S(=O)(=O)Nc3ccc4c(c3)OCCO4)ccc21	2	97	-0.5	97	0	-4	x	x	x
CN(C)CCCN(C(=O)c1ccc2ccccc2c1)c1nc2cc3c(cc2s1)OCO3	1	106	x	142*	24	24*	140	19	104
CC1CCCC(NC(=O)Cc2ccc(Br)cc2)C1C (stereo unspecified)	10	131*	-0.62	101	-6	8	99	2	102
COc1ccccc1NC(=O)C(=O)NNS(=O)(=O)c1ccc2ccccc2c1	-16	131*	-0.54	118	1	31	103	5	101
Cc1ccc(-n2cc(CN3CCNC(=O)CC3)c(-c3cccc(C)c3)n2)cc1	-7	98	-0.66	90	-1	-5	x	x	x
Cc1ccc(Cn2nnc3c(=O)n(CC(=O)N4CCCc5ccccc54)cnc32)cc1	-8	97	0.16	104	-6	7	x	x	x
CCOc1ccc(NC(=O)CN(C)C(=O)CCN2C(=O)C3CC=CCC3C2=O)cc1OCC (stereo unspecified)	7	x	x	x	-6	x	x	x	x
NC(N)=NC1=NC(=O)/C(=C/c2ccccc2-n2cccn2)S1	4	106	-0.44	101	-4	-3	x	x	x
